These results are taken from publication PMC9933479 (ACS Omega, 2023).

Common to all, as to assay: MTT assay, cytotoxicity/growth inhibition
(Tetrazolium dyes change colour on reduction, which living cells bring about.)

Data set [1] has as its system PC-3 (prostate carcinoma). It counts as cell-based. The conditions noted are these: Homo sapiens; for inhibition at 20 µM: 48 h, read-out: Cytotoxic Activity (% Growth Inhibition). The method in brief:
(§1)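 Cells were grown in RPMI (A549, HCT-116, PC-3) or DMEM (MCF-7) with 10% FBS at 37 °C and 5% CO2. Seeding per well was […] and PC-3 8 × 10^4 cells. […] MTT 250 μg/mL, 4 h; DMSO; A570; triplicate; mean ± SE.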

In the next data set the test system is A549 (lung carcinoma). It counts as cell-based, human. The conditions noted are these: for Cytotoxic Activity (% Growth Inhibition): A549, 20 μM concentration, MTT, 48 h, 20 µM; for IC50 / inhibition at 20 µM: Homo sapiens; for IC50: A549; for inhibition at 20 µM: A549, 48 h, read-out: Cytotoxic Activity (% Growth Inhibition), A549, 20 μM concentration, MTT, 48 h. The method in brief:
as §1

A further data set has as its system MCF-7 (breast carcinoma). The class given is cell-based. The conditions noted are these: Homo sapiens; for IC50: MCF7; for inhibition at 20 µM: MCF7, 48 h, read-out: Cytotoxic Activity (% Growth Inhibition). The method, boiled down:
as §1

The test system of data set [2] is HCT-116 (colon carcinoma). It counts as cell-based. The conditions noted are these: Homo sapiens; for IC50: HCT-116; for inhibition at 20 µM: HCT-116, 48 h, read-out: Cytotoxic Activity (% Growth Inhibition). The method in brief: as §1

A word on the IC50: it is the concentration needed to halve the response being measured. Low values mean inhibition by little substance, high ones a need for much substance.

Consider `C=C1CC[C@@H]2[C@](C)(CO)[C@H](O)CC[C@@]2(C)[C@@H]1C/C=C1/C(=O)OC[C@H]1O` [Compound 1, Andrographolide, reference compound], for which the IC50 (in data set [1]; in the data set with A549 (lung carcinoma); in the data set with MCF-7 (breast carcinoma); in data set [2]) was above 20 µM each time. For the same molecule, the inhibition at 20 µM in data set [1] worked out at 0%; in the data set on A549 (lung carcinoma), 21%; in the data set on MCF-7 (breast carcinoma), 42.93 ± 0.05%; in data set [2], 4.86 ± 0.25%. Further, in the data set with A549 (lung carcinoma), the “Cytotoxic Activity (% Growth Inhibition)” value stood at 21.64 ± 0.22%.
As for `C[C@]1(CO)C2CC=C(COC(=O)c3ccoc3)[C@@H](/C=C/C3=CCOC3=O)[C@]2(C)CC[C@H]1O` (stereo partly drawn) [Compound 9g, ((1S,5R,6R,8aR)-6-Hydroxy-5-(hydroxymethyl)-5,8a-dimethyl-1-((E)-2-(2-oxo-2,5-dihydrofuran-3-yl)vinyl)-1,4,4a,5,6,7,8,8a-octahydronaphthalen-2-yl)methyl Furan-3-carboxylate], the inhibition at 20 µM in data set [1] is 11 ± 0.22%; in the data set with A549 (lung carcinoma), 63.58 ± 0.08%; with MCF-7 (breast carcinoma), 0%; in data set [2] it was 11.28 ± 0.1%.
In the same order, the values of `CCCCCCCCCCCC(=O)OCC1=CCC2[C@](C)(CO)[C@H](O)CC[C@@]2(C)[C@@H]1/C=C/C1=CCOC1=O` (stereo partly drawn) [Compound 9y, ((1S,5R,6R,8aR)-6-Hydroxy-5-(hydroxymethyl)-5,8a-dimethyl-1-((E)-2-(2-oxo-2,5-dihydrofuran-3-yl)vinyl)-1,4,4a,5,6,7,8,8a-octahydronaphthalen-2-yl)methyl Dodecanoate] are 66 ± 0.47%, 1.6 ± 0.98%, 38 ± 0.18% and 4.6 ± 0.44%.
Regarding `Cc1cccc(C(=O)OCC2=CCC3[C@]4(C)COC(c5ccccc5)O[C@@H]4CC[C@@]3(C)[C@@H]2/C=C/C2=CCOC2=O)c1` (stereo partly drawn) [Compound 8i, ((4aR,6aR,7S,10bR)-6a,10b-Dimethyl-7-((E)-2-(2-oxo-2,5-dihydrofuran-3-yl)vinyl)-3-phenyl-4a,5,6,6a,7,10,10a,10b-octahydro-1H-naphtho[2,1-d][1,3]dioxin-8-yl)methyl 3-Methylbenzoate], the inhibition at 20 µM in data set [1] stood at 0%; in the data set on A549 (lung carcinoma), 68%; with MCF-7 (breast carcinoma), 4.37 ± 0.01%; in data set [2], 4.35 ± 0.54%. Further, the “Cytotoxic Activity (% Growth Inhibition)” value with A549 (lung carcinoma) is listed as 67.66 ± 0.23%.
`C[C@]1(CO)C2CC=C(COC(=O)c3cccc(I)c3)[C@@H](/C=C/C3=CCOC3=O)[C@]2(C)CC[C@H]1O` (stereo partly drawn) [Compound 9f, ((1S,5R,6R,8aR)-6-Hydroxy-5-(hydroxymethyl)-5,8a-dimethyl-1-((E)-2-(2-oxo-2,5-dihydrofuran-3-yl)vinyl)-1,4,4a,5,6,7,8,8a-octahydronaphthalen-2-yl)methyl 3-Iodobenzoate]: the inhibition at 20 µM was 49 ± 1% in data set [1], 58 ± 0.15% in the data set on A549 (lung carcinoma), 21.75 ± 0.06% with MCF-7 (breast carcinoma) and 0% in data set [2].
In the same order, the values of `C[C@]1(CO)C2CC=C(COC(=O)c3cccc(Cl)c3)[C@@H](/C=C/C3=CCOC3=O)[C@]2(C)CC[C@H]1O` (stereo partly drawn) [Compound 9d, ((1S,5R,6R,8aR)-6-Hydroxy-5-(hydroxymethyl)-5,8a-dimethyl-1-((E)-2-(2-oxo-2,5-dihydrofuran-3-yl)vinyl)-1,4,4a,5,6,7,8,8a-octahydronaphthalen-2-yl)methyl 3-Chlorobenzoate] are 0%, 49.19 ± 0.2%, 10.02 ± 0.02% and 30.21 ± 0.15%.
As for `COc1ccc(CC(=O)OCC2=CCC3[C@]4(C)COC(c5ccccc5)O[C@@H]4CC[C@@]3(C)[C@@H]2/C=C/C2=CCOC2=O)cc1` (stereo partly drawn) [Compound 8s, ((4aR,6aR,7S,10bR)-6a,10b-Dimethyl-7-((E)-2-(2-oxo-2,5-dihydrofuran-3-yl)vinyl)-3-phenyl-4a,5,6,6a,7,10,10a,10b-octahydro-1H-naphtho[2,1-d][1,3]dioxin-8-yl)methyl 2-(4-Methoxyphenyl)acetate], the IC50 in data set [1] was 5.9 µM; in the data set on A549 (lung carcinoma) it was 6.6 µM; in the data set on MCF-7 (breast carcinoma), 16.9 µM; in data set [2], above 20 µM. The inhibition at 20 µM in data set [1] came out at 75 ± 0.93%; in the data set with A549 (lung carcinoma), 78 ± 0.97%; with MCF-7 (breast carcinoma) it was 54 ± 0.53%; in data set [2] it was 22.1 ± 0.44%.
For the molecule `C[C@@]12COC(c3ccccc3)O[C@@H]1CC[C@]1(C)C2CC=C(COC(=O)c2cccc(C(F)(F)F)c2)[C@H]1/C=C/C1=CCOC1=O` (stereo partly drawn) [Compound 8h, ((4aR,6aR,7S,10bR)-6a,10b-Dimethyl-7-((E)-2-(2-oxo-2,5-dihydrofuran-3-yl)vinyl)-3-phenyl-4a,5,6,6a,7,10,10a,10b-octahydro-1H-naphtho[2,1-d][1,3]dioxin-8-yl)methyl 3-(Trifluoromethyl)benzoate], the inhibition at 20 µM in data set [1] turned out to be 54 ± 0.62%; in the data set on A549 (lung carcinoma) it was 69%; with MCF-7 (breast carcinoma), 0%; in data set [2] it was 4.8 ± 0.02%. The “Cytotoxic Activity (% Growth Inhibition)” value with A549 (lung carcinoma) stood at 69.48 ± 0.42%.
For the molecule `C[C@@]12COC(c3ccccc3)O[C@@H]1CC[C@]1(C)C2CC=C(COC(=O)Cc2ccc(F)cc2)[C@H]1/C=C/C1=CCOC1=O` (stereo partly drawn) [Compound 8p, ((4aR,6aR,7S,10bR)-6a,10b-Dimethyl-7-((E)-2-(2-oxo-2,5-dihydrofuran-3-yl)vinyl)-3-phenyl-4a,5,6,6a,7,10,10a,10b-octahydro-1H-naphtho[2,1-d][1,3]dioxin-8-yl)methyl 2-(4-Fluorophenyl)acetate], the IC50 in data set [1] was 8 µM; in the data set on A549 (lung carcinoma) it was above 20 µM; in the data set with MCF-7 (breast carcinoma), above 20 µM; in data set [2], above 20 µM. In addition, the inhibition at 20 µM in data set [1] amounted to 77 ± 0.86%; in the data set with A549 (lung carcinoma), 17 ± 1.7%; in the data set with MCF-7 (breast carcinoma), 0%; in data set [2], 20.6 ± 0.95%.
`CCCCCCCC(=O)OCC1=CCC2[C@]3(C)COC(c4ccccc4)O[C@@H]3CC[C@@]2(C)[C@@H]1/C=C/C1=CCOC1=O` (stereo partly drawn) [Compound 8w, ((4aR,6aR,7S,10bR)-6a,10b-Dimethyl-7-((E)-2-(2-oxo-2,5-dihydrofuran-3-yl)vinyl)-3-phenyl-4a,5,6,6a,7,10,10a,10b-octahydro-1H-naphtho[2,1-d][1,3]dioxin-8-yl)methyl Octanoate]: the IC50 in data set [1] was above 20 µM; in the data set on A549 (lung carcinoma), 8.4 µM; in the data set with MCF-7 (breast carcinoma) it was 20 µM; in data set [2], above 20 µM. Also, the inhibition at 20 µM in data set [1] amounted to 49 ± 0.85%; in the data set with A549 (lung carcinoma), 70.7 ± 0.73%; with MCF-7 (breast carcinoma) it was 51 ± 0.96%; in data set [2] it was 40.5 ± 0.91%.
As to `COc1cc(CC(=O)OCC2=CCC3[C@]4(C)COC(c5ccccc5)O[C@@H]4CC[C@@]3(C)[C@@H]2/C=C/C2=CCOC2=O)cc(OC)c1OC` (stereo partly drawn) [Compound 8u, ((4aR,6aR,7S,10bR)-6a,10b-Dimethyl-7-((E)-2-(2-oxo-2,5-dihydrofuran-3-yl)vinyl)-3-phenyl-4a,5,6,6a,7,10,10a,10b-octahydro-1H-naphtho[2,1-d][1,3]dioxin-8-yl)methyl 2-(3,4,5-Trimethoxyphenyl)acetate], the IC50 in data set [1] is 9 µM; in the data set with A549 (lung carcinoma), 5.4 µM; with MCF-7 (breast carcinoma), above 20 µM; in data set [2], above 20 µM. The inhibition at 20 µM in data set [1] worked out at 70.9 ± 0.41%; with A549 (lung carcinoma), 72 ± 0.54%; with MCF-7 (breast carcinoma) it was 43 ± 0.28%; in data set [2], 10.9 ± 0.99%. Also, the “potency relative to andrographolide (times / fold more potent)” value with A549 (lung carcinoma) (A549, ratio of IC50 values) is “about 4”.
Consider `C[C@@]12COC(c3ccccc3)O[C@@H]1CC[C@]1(C)C2CC=C(COC(=O)c2ccccc2C(F)(F)F)[C@H]1/C=C/C1=CCOC1=O` (stereo partly drawn) [Compound 8n, ((4aR,6aR,7S,10bR)-6a,10b-Dimethyl-7-((E)-2-(2-oxo-2,5-dihydrofuran-3-yl)vinyl)-3-phenyl-4a,5,6,6a,7,10,10a,10b-octahydro-1H-naphtho[2,1-d][1,3]dioxin-8-yl)methyl 2-(Trifluoromethyl)benzoate], for which the inhibition at 20 µM was found to be 55 ± 0.56% in data set [1], 18 ± 1.4% in the data set with A549 (lung carcinoma), 55 ± 0.69% in the data set with MCF-7 (breast carcinoma) and 31.3 ± 0.89% in data set [2].
The corresponding values for `C[C@@]12COC(c3ccccc3)O[C@@H]1CC[C@]1(C)C2CC=C(COC(=O)c2ccoc2)[C@H]1/C=C/C1=CCOC1=O` (stereo partly drawn) [Compound 8g, ((4aR,6aR,7S,10bR)-6a,10b-Dimethyl-7-((E)-2-(2-oxo-2,5-dihydrofuran-3-yl)vinyl)-3-phenyl-4a,5,6,6a,7,10,10a,10b-octahydro-1H-naphtho[2,1-d][1,3]dioxin-8-yl)methyl Furan-3-carboxylate] are 25 ± 0.58%, 40.95 ± 0.39%, 0% and 0%.
Consider `C[C@]1(CO)C2CC=C(COC(=O)Cc3ccc(F)cc3)[C@@H](/C=C/C3=CCOC3=O)[C@]2(C)CC[C@H]1O` (stereo partly drawn) [Compound 9p, ((1S,5R,6R,8aR)-6-Hydroxy-5-(hydroxymethyl)-5,8a-dimethyl-1-((E)-2-(2-oxo-2,5-dihydrofuran-3-yl)vinyl)-1,4,4a,5,6,7,8,8a-octahydronaphthalen-2-yl)methyl 2-(4-Fluorophenyl)acetate], for which the inhibition at 20 µM stood at 44 ± 0.89% in data set [1], 32.6 ± 0.96% with A549 (lung carcinoma), 12 ± 0.85% in the data set on MCF-7 (breast carcinoma) and 27.6 ± 0.31% in data set [2].
